Test results taken from paper PMC3546147 (Bioorganic & medicinal chemistry, 2012).

Legend:
[1] = system: DU145; details: read-out: GI50, DU145, prior hit; cited from earlier work
[2] = system: KB; details: prior hit; cited from earlier work
[3] = system: A549; details: read-out: GI50, A549, prior hit; cited from earlier work
[4] = system: KB; experiment: Antiproliferative SRB assay, KB; type: cell-based, human; details: positive control
Outline: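 Human nasopharyngeal epidermoid carcinoma KB cells, tested in a panel with A-549, P-gp-expressing KBVIN and DU145 lines. Cytotoxicity was read by the sulforhodamine B (SRB) method, with a reference compound run alongside. GI50 is the molar drug concentration causing 50% tumor cell growth inhibition.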

GI50 ± SD, KB [4] [µM]	GI50 ± SD, KB ([4]; listed as paclitaxel) [µM]	Structure (SMILES)	GI50 [1] [µM]	GI50, KB [2] [µM]	GI50 [3] [µM]
–	–	COc1ccc(Nc2nc(Cl)ccc2[N+](=O)[O-])cc1 [1a, 6-chloro-N-(4-methoxyphenyl)-3-nitropyridin-2-amine]	3.83	7.19	13.5
0.00777 ± 0.00084	0.008	CC(=O)O[C@H]1C(=O)[C@@]2(C)[C@H]([C@H](OC(=O)c3ccccc3)[C@]3(O)C[C@H](OC(=O)[C@H](O)[C@@H](NC(=O)c4ccccc4)c4ccccc4)C(C)=C1C3(C)C)[C@]1(OC(C)=O)CO[C@@H]1C[C@@H]2O [Paclitaxel]	–	–	–
